Test results as given in ChEMBL document CHEMBL1121465 (J Med Chem, 1980).

Tests used:
[1] = organism: Mus musculus; experiment: Effective dose which decreases the 50% of the convulsions induced by bicuculline in mice; assay type: functional
[2] = target: GABA-A receptor; anion channel; experiment: Displacement of [3H]gamma-amino butyric acid from Gamma-aminobutyric acid (GABA-A) receptor of rat brain
[3] = organism: Mus musculus; experiment: Effective dose which decreases the 50% of the lethality induced by bicuculline in mice; assay type: functional
Method in brief: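 Mice given ip serial doses 30 min before iv bicuculline at 0.9 mg/kg, 10 animals per drug per dose per experiment. ED50, the dose protecting half the mice from lethality, derived by log-probit plot.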

[4] = target: GABA-A receptor; anion channel; experiment: Displacement of [3H]gamma-amino butyric acid from Gamma-aminobutyric acid (GABA-A) receptor of human cerebellar cortex preparation
[5] = system: Mus musculus; experiment: Lethal dose which causes death in 50% of the mice within 48 hr of ip administration; assay type: functional
Method in brief: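 Male albino CD1 mice (18–22 g) dosed intraperitoneally, then returned to home cages, 10 per cage. Deaths per dose were counted at 48 h. LD50 was estimated on log-probit paper.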

**Q.** For `NCc1cc(=O)[nH]o1` [MUSCIMOL], which ED50 [1] is on record?
**A.** Its ED50 is 0.25 mg/kg.

**Q.** What about the Ki [2] of the same compound?
**A.** The Ki was 4 nM.

**Q.** And the ED50 [3]?
**A.** The ED50 was > 2 mg/kg.

**Q.** And the Ki [4]?
**A.** Its Ki is 11 nM.

**Q.** What about the LD50 [5] of the same compound?
**A.** Its LD50 is 17 mg/kg.

**Q.** What does the source list for `O=C([O-])CCC/N=C(\c1ccc(Cl)cc1)c1cc(F)ccc1O.[Na+]`?
**A.** ED50 [1]: 15 mg/kg; Ki [2]: 590 nM; ED50 [3]: 70 mg/kg; Ki [4]: 680 nM; LD50 [5]: 420 mg/kg

**Q.** Which results are given for `CCCC(CCC)C(=O)[O-].[Na+]` [VALPROATE SODIUM]?
**A.** ED50 [1]: 33 mg/kg; Ki [2]: > 100000 nM; ED50 [3]: 130 mg/kg; Ki [4]: > 100000 nM; LD50 [5]: 1000 mg/kg

**Q.** With `O=C1NC(=O)C(c2ccccc2)(c2ccccc2)N1` [PHENYTOIN] as the compound, how does the Ki [2] read?
**A.** Its Ki is > 100000 nM.

**Q.** And the ED50 [3]?
**A.** The ED50 was 50 mg/kg.

**Q.** And the LD50 [5]?
**A.** The LD50 was 250 mg/kg.

**Q.** Which ED50 [1] does the source give for `NC(=O)CCC/N=C(\c1ccc(Cl)cc1)c1cc(F)ccc1O` [PROGABIDE] here?
**A.** The ED50 was 20 mg/kg.

**Q.** What about the Ki [2] of the same compound?
**A.** Its Ki is 14000 nM.

**Q.** And the ED50 [3]?
**A.** Its ED50 is 65 mg/kg.

**Q.** What about the Ki [4] of the same compound?
**A.** The Ki was 40000 nM.

**Q.** What about the LD50 [5] of the same compound?
**A.** Its LD50 is 900 mg/kg.
